From ChEMBL document CHEMBL1806416, “Synthesis of 2,4-diaryl chromenopyridines and evaluation of their topoisomerase I and II inhibitory activity, cytotoxicity, and structure-activity relationship” (Eur J Med Chem, 2011)
pIC50: −log10 of the molar value.

Experiments:
[1] = system: HL-60; assay: Cytotoxicity against human HL60 cells after 2 days; assay type: functional, cell-based; settings: HL-60, 48 h
Summary of the method: (§1)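 Cells grown per supplier's instructions, seeded at 2-4 × 10^4 per well and incubated overnight in medium with 10% FBS, 5% CO2, 37 °C. Day 2: medium replaced with graded compound concentrations from DMSO stock (20 mM). Day 4: CCK-8 added for 4 h, absorbance read at 450 nm. Three experiments, each in triplicate, mean ± S.D.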

[2] = system: HCT-15; assay: Cytotoxicity against human HCT15 cells after 2 days; assay type: functional, cell-based; settings: HCT-15, 48 h; summary of the method: as §1
[3] = system: DU-145; assay: Cytotoxicity against human DU145 cells after 2 days; assay type: functional, cell-based; settings: DU-145, 48 h; summary of the method: as §1
[4] = system: HeLa; assay: Cytotoxicity against human HeLa cells after 2 days; assay type: functional, cell-based; settings: 48 h; summary of the method: as §1
[5] = system: MDA-MB-231; assay: Cytotoxicity against human MDA-MB-231 cells after 2 days; assay type: functional; summary of the method: as §1
[6] = target: DNA topoisomerase 2-alpha (Homo sapiens) (UniProt P11388); assay: Inhibition of human DNA topoisomerase 2 alpha assessed as inhibition of supercoiled pBR322 DNA relaxation at 100 uM after 30 mins by gel electrophoresis
Chain of DNA topoisomerase 2-alpha (Homo sapiens) (P11388 whole entry): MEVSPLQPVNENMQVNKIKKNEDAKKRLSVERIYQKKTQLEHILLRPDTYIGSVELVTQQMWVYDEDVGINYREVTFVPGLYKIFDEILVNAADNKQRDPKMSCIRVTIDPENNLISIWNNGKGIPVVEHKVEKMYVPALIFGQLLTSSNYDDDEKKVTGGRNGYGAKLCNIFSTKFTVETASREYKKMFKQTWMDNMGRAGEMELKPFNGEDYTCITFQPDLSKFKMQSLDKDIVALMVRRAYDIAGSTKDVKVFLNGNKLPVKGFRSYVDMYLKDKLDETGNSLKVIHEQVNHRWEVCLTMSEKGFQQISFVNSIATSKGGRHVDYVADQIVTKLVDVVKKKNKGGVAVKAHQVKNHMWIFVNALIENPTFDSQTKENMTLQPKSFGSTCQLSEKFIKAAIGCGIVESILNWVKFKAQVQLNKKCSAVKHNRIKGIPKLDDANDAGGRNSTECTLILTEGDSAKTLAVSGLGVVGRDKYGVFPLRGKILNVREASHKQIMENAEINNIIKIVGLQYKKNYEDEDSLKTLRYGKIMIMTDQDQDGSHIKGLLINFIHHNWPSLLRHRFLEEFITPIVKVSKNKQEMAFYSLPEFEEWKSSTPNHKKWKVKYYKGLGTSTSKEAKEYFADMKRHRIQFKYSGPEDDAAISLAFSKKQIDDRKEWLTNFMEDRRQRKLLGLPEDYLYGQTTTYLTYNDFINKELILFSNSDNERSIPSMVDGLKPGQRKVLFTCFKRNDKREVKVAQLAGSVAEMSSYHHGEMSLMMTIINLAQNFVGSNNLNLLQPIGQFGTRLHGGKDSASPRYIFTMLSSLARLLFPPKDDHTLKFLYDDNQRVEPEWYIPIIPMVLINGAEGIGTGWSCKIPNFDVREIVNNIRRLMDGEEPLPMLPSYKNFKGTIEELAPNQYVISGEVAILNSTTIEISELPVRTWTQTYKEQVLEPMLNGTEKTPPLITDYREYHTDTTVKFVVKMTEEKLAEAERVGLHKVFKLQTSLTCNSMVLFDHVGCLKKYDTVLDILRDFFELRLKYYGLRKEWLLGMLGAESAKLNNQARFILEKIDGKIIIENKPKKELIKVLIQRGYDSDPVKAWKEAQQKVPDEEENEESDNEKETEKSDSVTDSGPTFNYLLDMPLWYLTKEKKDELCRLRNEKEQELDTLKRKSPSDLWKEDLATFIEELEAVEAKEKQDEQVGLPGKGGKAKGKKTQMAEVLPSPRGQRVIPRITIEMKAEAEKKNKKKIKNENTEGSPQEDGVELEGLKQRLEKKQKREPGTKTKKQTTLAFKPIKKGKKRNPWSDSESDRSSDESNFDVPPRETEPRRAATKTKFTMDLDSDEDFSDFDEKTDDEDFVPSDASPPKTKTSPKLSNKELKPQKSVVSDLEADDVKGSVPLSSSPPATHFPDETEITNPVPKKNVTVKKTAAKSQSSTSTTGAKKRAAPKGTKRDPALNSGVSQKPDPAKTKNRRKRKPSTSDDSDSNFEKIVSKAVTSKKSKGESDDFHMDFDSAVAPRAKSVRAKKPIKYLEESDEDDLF
Summary of the method: (§2)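 200 ng supercoiled pBR322 with 1 unit human topo IIα, incubated 30 min at 30 °C in 10 mM Tris-HCl pH 7.9, 50 mM NaCl, 5 mM MgCl2, 1 mM EDTA, 1 mM ATP, BSA. Stopped with EDTA. Run on 1% agarose in TAE at 25 V for 4 h, stained with ethidium bromide, supercoiled band quantified under UV. Three experiments in triplicate.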

[7] = target: T1, DNA topoisomerase 1 (Homo sapiens) (UniProt P11387); assay: Inhibition of human recombinant DNA topoisomerase 1 assessed as inhibition of supercoiled pBR322 DNA relaxation at 100 uM after 30 mins by gel electrophoresis
T1 sequence (whole entry): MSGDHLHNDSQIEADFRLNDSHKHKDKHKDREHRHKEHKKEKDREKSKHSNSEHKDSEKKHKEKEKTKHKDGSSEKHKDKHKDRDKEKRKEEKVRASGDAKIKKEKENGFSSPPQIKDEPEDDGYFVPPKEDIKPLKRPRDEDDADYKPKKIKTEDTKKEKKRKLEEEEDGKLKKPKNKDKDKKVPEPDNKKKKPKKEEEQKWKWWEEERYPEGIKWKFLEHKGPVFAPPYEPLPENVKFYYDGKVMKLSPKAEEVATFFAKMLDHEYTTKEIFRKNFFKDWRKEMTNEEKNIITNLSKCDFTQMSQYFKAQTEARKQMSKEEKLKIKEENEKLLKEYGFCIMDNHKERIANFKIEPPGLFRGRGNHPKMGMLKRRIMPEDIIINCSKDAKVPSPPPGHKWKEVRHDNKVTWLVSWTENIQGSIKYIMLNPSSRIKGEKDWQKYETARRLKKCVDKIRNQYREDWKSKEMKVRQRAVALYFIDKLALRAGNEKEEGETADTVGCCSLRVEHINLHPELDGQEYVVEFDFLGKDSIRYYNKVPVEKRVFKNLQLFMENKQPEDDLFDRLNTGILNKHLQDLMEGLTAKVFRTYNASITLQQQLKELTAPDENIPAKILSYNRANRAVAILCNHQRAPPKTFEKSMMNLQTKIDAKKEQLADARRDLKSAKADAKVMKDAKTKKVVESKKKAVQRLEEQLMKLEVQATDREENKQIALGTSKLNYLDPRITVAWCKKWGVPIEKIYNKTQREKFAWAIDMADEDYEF
Summary of the method: (§3)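 100 ng pBR322 with 0.4 units recombinant human topo I, incubated 30 min at 37 °C in 10 mM Tris-HCl pH 7.9, 150 mM NaCl, 0.1% BSA, 1 mM spermidine, 5% glycerol. Stopped with sarcosyl stop solution. Run on 1% agarose in TAE at 15 V for 7 h, stained with ethidium bromide, bands quantified under UV. Three experiments in triplicate.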

[8] = target: T1, DNA topoisomerase 1 (Homo sapiens); assay: Inhibition of human recombinant DNA topoisomerase 1 assessed as inhibition of supercoiled pBR322 DNA relaxation at 20 uM after 30 mins by gel electrophoresis; summary of the method: as §3
[9] = target: DNA topoisomerase 2-alpha (Homo sapiens) (UniProt P11388); assay: Inhibition of human DNA topoisomerase 2 alpha assessed as inhibition of supercoiled pBR322 DNA relaxation at 20 uM after 30 mins by gel electrophoresis; summary of the method: as §2

inhibition [6] [%]	inhibition [7] [%]	inhibition [8] [%]	inhibition [9] [%]	Compound	pIC50 [1]	pIC50 [2]	pIC50 [3]	pIC50 [4]	IC50 [5] [µM]
10.7	0.6	–	–	c1ccc(-c2cc(-c3ccccn3)c3c(n2)-c2ccccc2OC3)nc1	6.70	4.64	< 4.30	< 4.30	4.7
–	–	–	–	CC[C@@]1(O)C(=O)OCc2c1cc1n(c2=O)Cc2cc3ccccc3nc2-1 [CAMPTOTHECIN]	–	–	–	–	0.3
28.4	4.9	–	–	c1ccc(-c2cc(-c3ccco3)nc3c2COc2ccccc2-3)cc1	5.85	6.40	7.00	5.64	0.2
10.8	0	–	–	c1ccc(-c2cc(-c3cccs3)c3c(n2)-c2ccccc2OC3)cc1	< 4.30	5.92	5.59	4.80	3.9
14.1	9.2	–	–	c1coc(-c2cc(-c3cccs3)nc3c2COc2ccccc2-3)c1	–	–	–	–	–
7.9	0.7	–	–	c1csc(-c2cc(-c3cccs3)c3c(n2)-c2ccccc2OC3)c1	–	–	–	–	–
6.8	0	–	–	c1coc(-c2cc(-c3cccs3)c3c(n2)-c2ccccc2OC3)c1	–	–	–	–	–
14	0	–	–	c1ccc(-c2cc(-c3cccnc3)c3c(n2)-c2ccccc2OC3)cc1	–	–	–	–	–
11.5	0	–	–	c1ccc(-c2cc(-c3ccco3)c3c(n2)-c2ccccc2OC3)cc1	5.14	4.91	4.73	5.85	11.6
7.2	3.1	–	–	c1ccc(-c2cc(-c3ccccn3)nc3c2COc2ccccc2-3)cc1	4.84	4.81	5.12	5.30	11.1
23.4	4.4	–	–	c1ccc(-c2cc(-c3ccco3)c3c(n2)-c2ccccc2OC3)nc1	4.73	< 4.30	4.64	< 4.30	3.3
11.6	46.4	22.9	–	c1coc(-c2cc(-c3ccco3)c3c(n2)-c2ccccc2OC3)c1	5.47	6.22	6.05	5.89	0.6
–	–	–	–	COc1cccc2c1C(=O)c1c(O)c3c(c(O)c1C2=O)C[C@@](O)(C(=O)CO)C[C@@H]3O[C@H]1C[C@H](N)[C@H](O)[C@H](C)O1 [DOXORUBICIN]	–	–	–	–	0.4
8.7	2.6	–	–	c1ccc(-c2cc(-c3cccnc3)c3c(n2)-c2ccccc2OC3)nc1	< 4.30	5.48	5.36	5.89	7.2
25.3	3.3	–	3.2	c1ccc(-c2cc(-c3ccsc3)nc3c2COc2ccccc2-3)nc1	< 4.30	5.08	5.30	< 4.30	25.8
5.6	41.6	15.5	–	c1cncc(-c2cc(-c3ccco3)nc3c2COc2ccccc2-3)c1	5.74	6.22	5.34	5.66	1.1
8.7	0	–	–	c1ccc(-c2cc(-c3ccccn3)c3c(n2)-c2ccccc2OC3)cc1	< 4.30	4.92	5.72	5.55	1.9
7.5	5.5	–	–	c1ccc(-c2cc(-c3cccs3)nc3c2COc2ccccc2-3)cc1	–	–	–	–	–
–	–	–	22.3	COc1cc([C@@H]2c3cc4c(cc3[C@@H](O[C@@H]3O[C@@H]5CO[C@@H](C)O[C@H]5[C@H](O)[C@H]3O)[C@H]3COC(=O)[C@H]23)OCO4)cc(OC)c1O [ETOPOSIDE]	–	–	–	–	0.7
2	11.5	–	–	c1ccc(-c2cc(-c3ccco3)nc3c2COc2ccccc2-3)nc1	–	–	–	–	–
8.4	0	–	–	c1csc(-c2cc(-c3ccoc3)c3c(n2)-c2ccccc2OC3)c1	–	–	–	–	–
10.5	1.9	–	–	c1ccc(-c2cc(-c3ccoc3)c3c(n2)-c2ccccc2OC3)cc1	5.18	4.51	< 4.30	4.40	10
19.4	48.2	4.1	–	c1ccc(-c2cc(-c3cccs3)c3c(n2)-c2ccccc2OC3)nc1	4.86	4.85	4.88	5.21	2.4
15.4	0	–	–	c1ccc(-c2cc(-c3ccccc3)c3c(n2)-c2ccccc2OC3)cc1	4.73	5.29	5.16	4.85	1.8
17.6	3.7	–	–	c1ccc(-c2cc(-c3ccsc3)c3c(n2)-c2ccccc2OC3)cc1	< 4.30	< 4.30	< 4.30	< 4.30	11.9
8.5	1.8	–	–	c1ccc(-c2cc(-c3cccs3)nc3c2COc2ccccc2-3)nc1	–	–	–	–	–
